Measurements as given in ChEMBL document CHEMBL1671619, “Efficacy of pyrvinium pamoate against Cryptosporidium parvum infection in vitro and in a neonatal mouse model” (Antimicrob Agents Chemother, 2008).
Active and inactive are the calls of the source. No cut-off for these calls is given here.

Experiments:
Cryptosporidium parvum [1] = assay: Antimicrobial activity against Cryptosporidium parvum infected in neonatal BALB/C mouse assessed as reduction in oocyst shedding at 12.5 mg/kg/day, po for 4 days treated 3 days postinfection; format: functional; parameters: scale not given: the % may be the effect or the level left
Outline: (§1)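 3-day-old BALB/c mice infected orally with 10⁵ Iowa-isolate oocysts. Oral dosing from day 3 post-infection, 4 or 6 consecutive days, in water with 5% DMSO or 5–10% ethanol final; vehicle controls matched. Euthanized day 9 post-infection. Distal-colon stool smears (2–3 μl) were methanol-fixed and IFA-stained. Oocysts counted over 21 fields at ×400 along a transect; reduction expressed relative to vehicle controls.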

Cryptosporidium parvum [2] = assay: Antimicrobial activity against Cryptosporidium parvum infected in neonatal BALB/C mouse assessed as reduction in trophozoites in appendix at 5 mg/kg/day, po for 6 days by hematoxylin and eosin staining; format: functional; parameters: scale not given: the % may be the effect or the level left
Outline: (§2)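 Infected neonatal BALB/c mice (10⁵ oocysts orally at 3 days old) dosed orally for 6 days from day 3; killed day 9. 1-cm ileal sections (1–6 cm proximal to appendix), appendix/ileocecal junction, and distal colon were formalin-fixed and H&E-stained. Trophozoites per 1,000 epithelial cells scored blind by two readers on duplicate sections. Per-mouse summary score summed across sections; compared with vehicle controls.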

HCT-8 [3] = assay: Cytotoxicity against human HCT8 cells assessed as reduction in viable cells after 48 hrs by MTS assay; format: cell-based; conditions: hct-8, 48 h
Cryptosporidium parvum [4] = assay: Antimicrobial activity against Cryptosporidium parvum infected in neonatal BALB/C mouse assessed as reduction in trophozoites in colon at 5 mg/kg/day, po for 6 days by hematoxylin and eosin staining; format: functional; parameters: scale not given: the % may be the effect or the level left; outline: as §2
Cryptosporidium parvum [5] = assay: Antimicrobial activity against Cryptosporidium parvum infected in neonatal BALB/C mouse assessed as reduction in oocyst shedding at 5 mg/kg/day, po for 4 days treated 3 days postinfection; format: functional; parameters: scale not given: the % may be the effect or the level left; outline: as §1
HCT-8 [6] = assay: Cytotoxicity against human HCT8 cells assessed as reduction in viable cells after 48 hrs at 1.6 uM by MTS assay; format: cell-based; conditions: hct-8, 48 h
Cryptosporidium parvum [7] = assay: Antimicrobial activity against Cryptosporidium parvum infected in neonatal BALB/C mouse assessed as reduction in trophozoites in ileum at 5 mg/kg/day, po for 6 days by hematoxylin and eosin staining; format: functional; parameters: scale not given: the % may be the effect or the level left; outline: as §2
Cryptosporidium parvum [8] = assay: Antimicrobial activity against Cryptosporidium parvum infected in human HCT-8 cells after 48 hrs by ELISA; format: functional, organism-based; conditions: HCT-8, 48 h
Outline: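 HCT-8 monolayers (5 × 10⁴ cells/well, seeded 24 h before) infected with 5 × 10³ Iowa-isolate oocysts in medium with 0.05% bile salts, 90 min at 37°C, then washed. Drug added in growth medium (0.5% DMSO final for DMSO-dissolved drug), 48 h at 37°C. Formalin-fixed; rat anti-sporozoite serum, HRP anti-rat, TMB, A450. Freeze-thawed oocyst background subtracted; % inhibition vs untreated infected wells; triplicate wells, two experiments.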

Cryptosporidium parvum [9] = assay: Antimicrobial activity against Cryptosporidium parvum infected in neonatal BALB/C mouse assessed as reduction in number of trophozoites at 5 mg/kg/day, po for 6 days; format: functional; parameters: scale not given: the % may be the effect or the level left; conditions: in the assay text read “100 mg/kg/day” for “5 mg/kg/day”; outline: as §2
Cryptosporidium parvum [10] = assay: Antimicrobial activity against Cryptosporidium parvum infected in neonatal BALB/C mouse assessed as reduction in oocyst shedding at 5 mg/kg/day, po for 6 days treated 3 days postinfection; format: functional; parameters: scale not given: the % may be the effect or the level left; outline: as §1
Cryptosporidium parvum [11] = assay: Antimicrobial activity against Cryptosporidium parvum infected in SCID mouse assessed as reduction in parasite burden at 200 mg/kg/day, po for 10 days; format: functional, organism-based
Cryptosporidium parvum [12] = assay: Antimicrobial activity against Cryptosporidium parvum infected in human HCT-8 cells; format: functional, organism-based
Cryptosporidium parvum [13] = assay: Antimicrobial activity against Cryptosporidium parvum infected in SCID mouse assessed as reduction in parasite burden at 100 mg/kg/day, po for 10 days; format: functional, organism-based
Cryptosporidium parvum [14] = assay: Antimicrobial activity against Cryptosporidium parvum infected in neonatal ICR swiss mouse assessed as reduction in oocyst shedding at 150 mg/kg/day, po measured on day 6; format: functional; parameters: scale not given: the % may be the effect or the level left
Cryptosporidium parvum [15] = assay: Antimicrobial activity against Cryptosporidium parvum infected in neonatal BALB/C mouse assessed as reduction in number of trophozoites at 5 mg/kg/day, po for 6 days; parameters: scale not given: the % may be the effect or the level left
Cryptosporidium parvum [16] = assay: Antimicrobial activity against Cryptosporidium parvum infected in neonatal BALB/C mouse assessed as reduction in trophozoites in appendix at 100 mg/kg/day, po for 6 days by hematoxylin and eosin staining; format: functional; parameters: scale not given: the % may be the effect or the level left
Outline: (§3)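 Neonatal BALB/c mice were infected orally with 10⁵ oocysts and dosed orally for 6 days from day 3 postinfection, with necropsy on day 9. 1-cm sections of ileum (1–6 cm proximal to appendix), appendix/ileocecal junction and distal colon were formalin-fixed and H&E-stained. Two blinded readers counted trophozoites per 1,000 epithelial cells on duplicate sections. The per-mouse summary score summed all sections; comparison was against water-vehicle controls.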

Cryptosporidium parvum [17] = assay: Antimicrobial activity against Cryptosporidium parvum infected in neonatal BALB/C mouse assessed as reduction in trophozoites in colon at 100 mg/kg/day, po for 6 days by hematoxylin and eosin staining; format: functional; parameters: scale not given: the % may be the effect or the level left; outline: as §3
Cryptosporidium parvum [18] = assay: Antimicrobial activity against Cryptosporidium parvum GCH1 infected in MDBK cells after 48 hrs by ELISA; format: functional
Cryptosporidium parvum [19] = assay: Antimicrobial activity against Cryptosporidium parvum infected in neonatal BALB/C mouse assessed as reduction in oocyst shedding at 100 mg/kg/day, po for 4 days treated 3 days postinfection; format: functional; parameters: scale not given: the % may be the effect or the level left
Outline: (§4)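 3-day-old BALB/c mice were inoculated orally with 10⁵ Iowa-isolate oocysts, and oral daily dosing started 3 days postinfection; water-treated mice served as vehicle controls. Mice were killed on day 9. Distal-colon stool (2–3 μl) was smeared, methanol-fixed and IFA-stained, and oocysts were counted over 21 fields at ×400. % reduction was taken versus vehicle mice; Mann-Whitney tests were used.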

Cryptosporidium parvum [20] = assay: Antimicrobial activity against Cryptosporidium parvum infected in human HCT-8 cells assessed as growth inhibition after 48 hrs by ELISA; format: functional
Outline: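 HCT-8 cells seeded at 5 × 10⁴/well 24 h before infection, then infected with 5 × 10³ Iowa-isolate oocysts in RPMI/10% FBS/0.05% bile salts for 90 min at 37°C and washed. Drug was added and cells incubated 48 h at 37°C, formalin-fixed, then probed with rat anti-sporozoite serum, HRP anti-rat and TMB, read at A450. Freeze-thawed-oocyst background was subtracted; % inhibition was taken versus untreated infected wells. Triplicate wells, two experiments.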

Cryptosporidium parvum [21] = assay: Antimicrobial activity against Cryptosporidium parvum infected in neonatal ICR swiss mouse assessed as reduction in oocyst shedding at 50 mg/kg/day, po measured on day 6; format: functional; parameters: scale not given: the % may be the effect or the level left
Cryptosporidium parvum [22] = assay: Antimicrobial activity against Cryptosporidium parvum infected in neonatal BALB/C mouse assessed as reduction in trophozoites in ileum at 100 mg/kg/day, po for 6 days by hematoxylin and eosin staining; format: functional; parameters: scale not given: the % may be the effect or the level left; outline: as §3
Cryptosporidium parvum [23] = assay: Antimicrobial activity against Cryptosporidium parvum infected in neonatal BALB/C mouse assessed as reduction in oocyst shedding at 100 mg/kg/day, po for 6 days treated 3 days postinfection; format: functional; parameters: scale not given: the % may be the effect or the level left; outline: as §4
HCT-8 [24] = assay: Cytotoxicity against human HCT8 cells assessed as reduction in viable cells at 100 uM by neutral red assay; format: cell-based; conditions: hct-8, 100 µM
HCT-8 [25] = assay: Cytotoxicity against human HCT8 cells assessed as reduction in viable cells at 80 uM by neutral red assay; format: cell-based; conditions: hct-8, 80 µM
HCT-8 [26] = assay: Cytotoxicity against human HCT8 cells assessed as reduction in viable cells by neutral red assay; format: cell-based

With `Cc1cc(/C=C/c2ccc3cc(N(C)C)ccc3[n+]2C)c(C)n1-c1ccccc1` [PYRVINIUM] as the compound, how does the Activity (Cryptosporidium parvum [1]) read?
The Activity was 89.3%.

What about the Activity (Cryptosporidium parvum [2]) of the same compound?
The Activity was 90%.

And the Activity (HCT-8 [3])?
The Activity was less than 15%.

What about the Activity (Cryptosporidium parvum [4]) of the same compound?
The Activity was 90%.

What about the Activity (Cryptosporidium parvum [5]) of the same compound?
Its Activity is 92.6%.

And the Activity (HCT-8 [6])?
The Activity was 40%.

What about the Activity (Cryptosporidium parvum [7]) of the same compound?
The Activity was 90%.

What about the IC50 (Cryptosporidium parvum [8]) of the same compound?
Its IC50 is 0.354 µM.

What about the Activity (Cryptosporidium parvum [9]) of the same compound?
Its Activity is 99%.

What about the Activity (Cryptosporidium parvum [10]) of the same compound?
The Activity was 96.6%.

Which Activity (Cryptosporidium parvum [11]) does the source give for `CC(=O)Oc1ccccc1C(=O)Nc1ncc([N+](=O)[O-])s1` [NITAZOXANIDE] here?
Its Activity is “inactive”.

What about the IC50 (Cryptosporidium parvum [12]) of the same compound?
The IC50 was 3.8 µM.

And the Activity (Cryptosporidium parvum [13])?
Its Activity is “inactive”.

What about the Activity (Cryptosporidium parvum [14]) of the same compound?
The Activity was less than 5%.

Which results are given for `NC[C@@H]1O[C@H](O[C@H]2[C@@H](O)[C@H](O[C@@H]3[C@@H](O)[C@H](N)C[C@H](N)[C@H]3O[C@H]3O[C@H](CO)[C@@H](O)[C@H](O)[C@H]3N)O[C@@H]2CO)[C@H](N)[C@@H](O)[C@@H]1O` [PAROMOMYCIN]?
Activity (Cryptosporidium parvum [15]): 85%; Activity (Cryptosporidium parvum [16]): 90%; Activity (Cryptosporidium parvum [17]): 90%; Activity (Cryptosporidium parvum [18]): >80%; Activity (Cryptosporidium parvum [19]): 95%; inhibition (INH) (Cryptosporidium parvum [20]): 40%; IC50 (Cryptosporidium parvum [8]): 711 µM; Activity (Cryptosporidium parvum [21]): <2%; Activity (Cryptosporidium parvum [22]): 90%; Activity (Cryptosporidium parvum [23]): 96.4%

What does the source list for `CCN(CC)CCCC(C)Nc1ccnc2cc(Cl)ccc12` (stereo not drawn) [CHLOROQUINE]?
Activity (HCT-8 [24]): 15%; Activity (HCT-8 [25]): 12%; IC50 (Cryptosporidium parvum [8]): 27 µM; Activity (HCT-8 [26]): < 5%
